Test [1] can be described thus: Her2 expression decrease, cell viability multiplex – SKBR3 breast tumor cells, AlphaScreen, ATP viability, primary screen (AID 461;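 active = Her2 level under about 52% in both replicate screens, with viability over 70% of control, limit read from the data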;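 for Her2 level: lower value means less Her2 protein in the cells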;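 for viability: percent of carrier control wells set as 100% viability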). As to conditions: SKBR3 Her2 protein level, 18-24 h, measured here: SKBR3 viability, ATP luminescence, at 10 µM. On the technique in general: Bead proximity is the source of the signal in Alpha formats.
Test [2] has as its target Receptor tyrosine-protein kinase erbB-2 (Homo sapiens) (UniProt P04626). The test is described as above. As to conditions: 18-24 h, at 10 µM, stronger effect = lower value.
Test [3] is described as follows: reduced viability of SK-BR-3 breast cancer cells – cell-based, 24 h, human, pilot screen (AID 572;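 active = viability at or below 10% of carrier control in both of two separate runs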;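 note: compound exposure lasted between 18 and 24 h rather than exactly 24 h; 100% = carrier-treated control wells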). As to conditions: SK-BR-3 viability, CellTiter-Glo luminescence, at 10 µM, stronger effect = lower value. In general terms: Cellular ATP, detected with luciferase, serves as a proxy for viable cell number.
Test [4] is described as follows: HUVEC growth inhibition – cell-based, human, primary screen (AID 575).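 Note: 100% = median of untreated cell wells with 0.1% DMSO on each plate.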 As to conditions: HUVEC proliferation, CellTiter-Glo luminescence, 72 h; at 10 µM; stronger effect = lower value. In outline: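 System – primary HUVEC, no more than 12 passages · Medium – Low-serum (2% FBS) EBM, supplemented · Times – 72 h exposure, 37 °C, 5% CO2, 30 min RT equilibration · Measured by – luminescent ATP assay · Read-out – % viability relative to median vehicle-well signal on each plate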

Test [5] can be described thus: H69AR cell proliferation blockers – human, duplicate replicates, primary screen (AID 580;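 active = viability at or under a set limit in both replicates, limit being median viability minus 3 SD, cut at about 48% in these data, passing the limit was not always enough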;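 note: 100% = mean luminescence of untreated wells and 0% = no signal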). As to conditions: H69AR lung tumor cells viability, ATP luminescence, 72 h; at 10 µM; stronger effect = lower value.
A short description of test [6]: MRP1 drug-resistance reversers in H69AR cells – cell-based, doxorubicin co-treatment, pilot screen (AID 601;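 active = viability loss from added drug above about 55%, and viability with drug at most 40%, in both replicates, limit read from the data, passing the limit was not always enough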). As to conditions: CellTiter-Glo, 72 h, at 10 µM; for differential viability (reversal): stronger effect = higher value.
Test [7] is described as follows: yeast transport mutant growth inhibition pilot in 384-well plates, post-Golgi transport modulator project (AID 636; in the data active = inhibition above about 31%). As to conditions: absorbance 615 nm, about 18 h, stronger effect = higher value.
Test [8] in a line: growth suppression of yeast trafficking mutant, preliminary HTS, modulators of trafficking downstream of Golgi apparatus project, 1536-format plate, OD 615 nm (AID 637; in the data active = inhibition above about 30%). As to conditions: yeast transport mutant growth, absorbance 615 nm, 18 h; stronger effect = higher value.
Setting [9] is: H69AR cells + 2 uM doxorubicin, measured here: viability with 2 uM doxorubicin, stronger effect = lower value.
[10] abbreviates: H69AR cells, compound alone cytotoxicity.

SMILES strings stand for the structures. The source made the active and inactive calls.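 Rule for the calls, unless noted: active = viability at or below 30% in both replicate assays; inconclusive = viability at or below 30% in just one of the two assays; inactive = the rest.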

Receptor tyrosine-protein kinase erbB-2 (Homo sapiens), sequence (P04626 whole entry, looked up): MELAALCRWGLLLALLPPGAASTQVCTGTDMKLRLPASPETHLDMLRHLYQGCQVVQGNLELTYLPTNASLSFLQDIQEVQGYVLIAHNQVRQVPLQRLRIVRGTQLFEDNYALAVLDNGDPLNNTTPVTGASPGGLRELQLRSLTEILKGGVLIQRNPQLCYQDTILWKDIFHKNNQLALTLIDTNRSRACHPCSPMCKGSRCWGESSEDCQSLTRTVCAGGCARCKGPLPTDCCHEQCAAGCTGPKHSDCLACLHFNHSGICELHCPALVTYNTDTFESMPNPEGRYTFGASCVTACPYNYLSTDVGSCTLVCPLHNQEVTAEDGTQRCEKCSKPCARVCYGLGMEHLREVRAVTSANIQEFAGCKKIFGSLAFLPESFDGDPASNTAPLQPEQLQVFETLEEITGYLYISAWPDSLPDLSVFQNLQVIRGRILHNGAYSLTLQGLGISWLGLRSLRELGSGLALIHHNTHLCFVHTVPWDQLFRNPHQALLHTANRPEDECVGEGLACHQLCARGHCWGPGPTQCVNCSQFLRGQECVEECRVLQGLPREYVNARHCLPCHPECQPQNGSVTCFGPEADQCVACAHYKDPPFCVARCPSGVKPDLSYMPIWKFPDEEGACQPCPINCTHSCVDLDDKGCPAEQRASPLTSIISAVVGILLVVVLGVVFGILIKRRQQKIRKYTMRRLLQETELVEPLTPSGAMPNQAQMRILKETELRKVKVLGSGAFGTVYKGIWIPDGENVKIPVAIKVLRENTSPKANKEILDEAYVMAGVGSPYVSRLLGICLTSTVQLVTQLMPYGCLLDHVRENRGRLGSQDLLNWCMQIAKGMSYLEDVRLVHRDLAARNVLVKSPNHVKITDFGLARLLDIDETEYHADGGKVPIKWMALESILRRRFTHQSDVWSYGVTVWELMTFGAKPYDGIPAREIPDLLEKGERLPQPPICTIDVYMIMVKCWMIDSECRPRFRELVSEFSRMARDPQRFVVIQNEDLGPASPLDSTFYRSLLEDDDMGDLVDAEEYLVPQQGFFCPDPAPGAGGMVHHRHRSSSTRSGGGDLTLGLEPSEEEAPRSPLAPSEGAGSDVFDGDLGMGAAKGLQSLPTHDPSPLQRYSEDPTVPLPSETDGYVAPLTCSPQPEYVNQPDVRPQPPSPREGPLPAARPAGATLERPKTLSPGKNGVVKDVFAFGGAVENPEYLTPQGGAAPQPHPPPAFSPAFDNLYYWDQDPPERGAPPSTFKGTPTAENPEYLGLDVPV

As a reminder, the viability is a read-out of living cells in per cent, often relative to untreated cells. In general, inhibition refers to the drop in the measured response relative to a control, in per cent. As for `CCCCn1c(CN2CCN(c3cccc(Cl)c3)CC2)nc2c1c(=O)n(C)c(=O)n2C`, the viability is 111% in test [1]; 111% (inactive) in test [3]; 66.9% (inactive) in test [4]; 74.7% (inactive) in test [5]; 24.5% in test [6] (setting [9]); 74.7% in test [6] (setting [10]). In addition, the Her2 level in test [2] is 75% (inactive). Also, in test [6] (H69AR cells + 2 uM doxorubicin), the differential viability (reversal) was 50.2% (inactive). Also, the inhibition in test [7] is -4.74% (inactive); in test [8], 6.07% (inactive).
Take `NC1=NC(c2ccc(Cl)cc2)n2c(nc3ccccc32)N1` (stereo not given): the viability in test [1] is 96%; in test [3] it was 96% (inactive); in test [4], 84.9% (inactive); in test [5], 78.4% (inactive); in test [6] (setting [9]) it was 89.3%; in test [6] (setting [10]), 78.4%. Moreover, the Her2 level in test [2] was 86% (inactive). Also, in test [6] (H69AR cells + 2 uM doxorubicin), the differential viability (reversal) is -10.8% (inactive). Further, the inhibition in test [7] was -5.13% (inactive); in test [8], -0.73% (inactive).
For the molecule `CCCCN(C)C(=O)CS(=O)(=O)Cc1nc(-c2cccc(OC)c2)oc1C`, the viability in test [1] is 94%; in test [3] it was 94% (inactive); in test [4], 94.8% (inactive); in test [5], 99.9% (inactive); in test [6] (setting [9]) it was 84.2%; in test [6] (setting [10]) it was 99.9%. The Her2 level in test [2] is 114% (inactive). Moreover, the differential viability (reversal) in test [6] (H69AR cells + 2 uM doxorubicin) is 15.6% (inactive). Also, the inhibition was -4.4% (inactive) in test [7] and 3.11% (inactive) in test [8].
With `COc1ccc(C2=NOC(C(=O)NC3CCCCC3)C2)cc1OC` (stereo not given), the viability in test [1] is 97.5%; in test [3] it was 97.5% (inactive); in test [4], 106% (inactive); in test [5], 95.9% (inactive); in test [6] (setting [9]), 84.8%; in test [6] (setting [10]) it was 95.9%. Moreover, in test [2], the Her2 level was 92% (inactive). The differential viability (reversal) in test [6] (H69AR cells + 2 uM doxorubicin) was 11.2% (inactive). Moreover, the inhibition in test [7] was -9.04% (inactive); in test [8], 0.95% (inactive).
`CCn1c(=O)c(C(=O)NCCc2ccccc2)c(O)c2ccccc21`: the viability was 99% in test [1]; 99% (inactive) in test [3]; 58.8% (inactive) in test [4]; 61.6% (inactive) in test [5]; 87.6% in test [6] (setting [9]); 61.6% in test [6] (setting [10]). The Her2 level in test [2] was 102% (inactive). In addition, the differential viability (reversal) in test [6] (H69AR cells + 2 uM doxorubicin) is -26% (inactive). Also, the values for the inhibition in test [7] and in test [8] were -1.03% (inactive) and -5.17% (inactive), respectively.
With `COCCNC(=O)c1cc2c(-c3ccccc3F)nn(C)c2s1`, the viability in test [1] is 109%; in test [3] it was 109% (inactive); in test [4], 60.9% (inactive); in test [5] it was 93.9% (inactive); in test [6] (setting [9]) it was 69.3%; in test [6] (setting [10]) it was 93.9%. Also, the Her2 level in test [2] was 74% (inactive). In test [6] (H69AR cells + 2 uM doxorubicin), the differential viability (reversal) is 24.6% (inactive). The figures for the inhibition in test [7] and in test [8] were -6.53% (inactive) and -2.42% (inactive), respectively.
As for `Cc1noc(C)c1COC(=O)c1ccccc1Oc1ccccc1`, the viability in test [1] is 91%; in test [3], 91% (inactive); in test [4] it was 79.1% (inactive); in test [5], 96.5% (inactive); in test [6] (setting [9]), 69.8%; in test [6] (setting [10]), 96.5%. The Her2 level in test [2] is 106% (inactive). For the same molecule, the differential viability (reversal) in test [6] (H69AR cells + 2 uM doxorubicin) is 26.8% (inactive). Moreover, the inhibition in test [7] was -3.25% (inactive); in test [8] it was -5.56% (inactive).
With `CCOC(=O)c1ccc(NC(=O)CCc2nc(-c3cccc(C)c3)no2)cc1`, the viability in test [1] is 114%; in test [3], 114% (inactive); in test [4] it was 40.8% (inactive); in test [5], 86.2% (inactive); in test [6] (setting [9]) it was 99.1%; in test [6] (setting [10]), 86.2%. Moreover, in test [2], the Her2 level is 97.5% (inactive). Moreover, in test [6] (H69AR cells + 2 uM doxorubicin), the differential viability (reversal) is -12.8% (inactive). Also, the figures for the inhibition in test [7] and in test [8] were 0.41% (inactive) and 13% (inactive), respectively.
As for `O=C1c2ccccc2C(=O)N1Cc1nc2ccccc2c(=O)n1CCN1CCOCC1`, the viability in test [1] is 97.5%; in test [3], 97.5% (inactive); in test [4], 111% (inactive); in test [5], 88.8% (inactive); in test [6] (setting [9]), 92.2%; in test [6] (setting [10]), 88.8%. The Her2 level in test [2] was 81.5% (inactive). In test [6] (H69AR cells + 2 uM doxorubicin), the differential viability (reversal) is -3.33% (inactive). For the same molecule, the inhibition in test [7] is -1.18% (inactive); in test [8] it was -4% (inactive).
For the molecule `O=C(CSc1nnc2ccccn12)NCCN1C(=O)CSC1=O`, the viability is 134% in test [1]; 134% (inactive) in test [3]; 92.5% (inactive) in test [4]; 105% (inactive) in test [5]; 93.6% in test [6] (setting [9]); 105% in test [6] (setting [10]). Moreover, the Her2 level in test [2] was 85.5% (inactive). In addition, the differential viability (reversal) in test [6] (H69AR cells + 2 uM doxorubicin) was 11.8% (inactive). Moreover, the inhibition in test [7] was -3.64% (inactive); in test [8], -0.32% (inactive).
As for `COc1cccc(-c2nc(CSCC(=O)N3CCc4ccccc43)c(C)o2)c1`, the viability in test [1] is 82.5%; in test [3], 82.5% (inactive); in test [4], 82.1% (inactive); in test [5], 87.1% (inactive); in test [6] (setting [9]) it was 97.1%; in test [6] (setting [10]), 87.1%. In addition, in test [2], the Her2 level is 162% (inactive). The differential viability (reversal) in test [6] (H69AR cells + 2 uM doxorubicin) is -10.1% (inactive). The inhibition in test [7] is 2.63% (inactive); in test [8] it was -8.67% (inactive).
As to `Cc1oc(-c2ccccc2F)nc1CS(=O)(=O)CC(=O)NCCCN1CCc2ccccc2C1`, the viability in test [1] was 81.5%; in test [3], 81.5% (inactive); in test [4] it was 56.5% (inactive); in test [5] it was 79.9% (inactive); in test [6] (setting [9]), 89.1%; in test [6] (setting [10]) it was 79.9%. Further, the Her2 level in test [2] is 81.5% (inactive). In test [6] (H69AR cells + 2 uM doxorubicin), the differential viability (reversal) was -9.14% (inactive). The inhibition was -1.6% (inactive) in test [7] and -1.97% (inactive) in test [8].
For the molecule `CCOc1cc(S(=O)(=O)Nc2ccccn2)ccc1F`, the viability in test [1] is 114%; in test [3], 114% (inactive); in test [4], 108% (inactive); in test [5] it was 101% (inactive); in test [6] (setting [9]), 93.3%; in test [6] (setting [10]) it was 101%. In test [2], the Her2 level is 110% (inactive). In addition, in test [6] (H69AR cells + 2 uM doxorubicin), the differential viability (reversal) was 7.25% (inactive). Besides, the inhibition in test [7] is -4% (inactive); in test [8] it was -5.9% (inactive).
Take `Cc1c(C(=O)O)sc2ncn(C)c(=O)c12`: the viability in test [1] is 106%; in test [3] it was 106% (inactive); in test [4], 100% (inactive); in test [5], 103% (inactive); in test [6] (setting [9]) it was 91.7%; in test [6] (setting [10]), 103%. Besides, the Her2 level in test [2] is 78% (inactive). Moreover, the differential viability (reversal) in test [6] (H69AR cells + 2 uM doxorubicin) is 11.7% (inactive). The figures for the inhibition in test [7] and in test [8] were -7.76% (inactive) and -4% (inactive), respectively.
For `CCC(=O)Nc1ccc2nc(SCC(=O)N3CCCC3)sc2c1`, the viability in test [1] was 97.5%; in test [3] it was 97.5% (inactive); in test [4] it was 114% (inactive); in test [5] it was 94.1% (inactive); in test [6] (setting [9]), 88.5%; in test [6] (setting [10]), 94.1%. The Her2 level in test [2] is 100% (inactive). In addition, the differential viability (reversal) in test [6] (H69AR cells + 2 uM doxorubicin) was 5.62% (inactive). Also, the inhibition in test [7] is 2.67% (inactive); in test [8], 38.4% (active).
For the molecule `CCn1c(C(=O)N2CCC(C(=O)NCc3ccc4c(c3)OCO4)CC2)cc2sccc21`, the viability was 89% in test [1]; 89% (inactive) in test [3]; 96.7% (inactive) in test [4]; 89.6% (inactive) in test [5]; 85.3% in test [6] (setting [9]); 89.6% in test [6] (setting [10]). Also, the Her2 level in test [2] is 77.5% (inactive). The differential viability (reversal) in test [6] (H69AR cells + 2 uM doxorubicin) is 4.37% (inactive). The figures for the inhibition in test [7] and in test [8] were -2.93% (inactive) and 1.64% (inactive), respectively.

The values above are taken from PubChem BioAssay.
